Measurements reported in ChEMBL document CHEMBL1649147, “Antistaphylococcal activity of dihydrophthalazine antifolates, a family of novel antibacterial drugs” (2009).

Legend:
[1] = system: Staphylococcus epidermidis; assay: Antibacterial activity against methicillin-resistant, vancomycin-intermediate coagulase-negative Staphylococcus epidermidis 225 after 50 passages by agar dilution method; type: functional
Summary of the method: (§1)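 Daily serial passage for up to 50 days at 35°C for 24 h in 1 ml MHB. […] Each transfer used 10 µl from the tube nearest the MIC (1–2 dilutions below) with the same turbidity as the drug-free control. […] MICs were measured by agar dilution, with changes given as log2 steps.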

[2] = system: Staphylococcus aureus; assay: Antibacterial activity against methicillin-susceptible Staphylococcus aureus by agar dilution method; type: functional
Summary of the method: (§2)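 Agar dilution on Mueller-Hinton agar per CLSI guidelines. S. aureus ATCC 29213 and E. faecalis ATCC 29212 were run with each set, and test MICs were accepted only when the control strains fell within acceptable ranges.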

[3] = system: Staphylococcus aureus; assay: Antibacterial activity against methicillin-resistant Staphylococcus aureus by agar dilution method; type: functional; summary of the method: as §2
[4] = system: Staphylococcus aureus; assay: Antibacterial activity against Tmp-susceptible Staphylococcus aureus by agar dilution method; type: functional
Summary of the method: (§3)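 MICs by agar dilution on Mueller-Hinton agar following CLSI guidelines. S. aureus ATCC 29213 and E. faecalis ATCC 29212 were run as quality controls with each set, and test-strain MICs were kept only if control MICs fell within acceptable ranges.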

[5] = system: Staphylococcus aureus; assay: Antibacterial activity against Tmp-resistant Staphylococcus aureus by agar dilution method; type: functional; summary of the method: as §3
[6] = system: Staphylococcus aureus; assay: Antibacterial activity against vancomycin-resistant Staphylococcus aureus VRS1 by broth macrodilution method; type: functional
Summary of the method: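 Michigan VRSA strain, one of 12 staphylococci later used in time-kill studies. MIC was determined by broth macrodilution and reported in μg/ml.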

[7] = system: Staphylococcus epidermidis; assay: Antibacterial activity against methicillin-resistant coagulase-negative Staphylococcus epidermidis 225 by broth macrodilution method; type: functional
[8] = system: Staphylococcus aureus; assay: Antibacterial activity against methicillin-susceptible, vancomycin-intermediate Staphylococcus aureus 505 after 50 passages by agar dilution method; type: functional; summary of the method: as §1
[9] = system: Staphylococcus aureus; assay: Antibacterial activity against methicillin-resistant and vancomycin-resistant Staphylococcus aureus VRS1 by agar dilution method; type: functional; summary of the method: as §2
[10] = system: Staphylococcus epidermidis; assay: Antibacterial activity against methicillin-resistant, vancomycin-intermediate coagulase-negative Staphylococcus epidermidis 225 by agar dilution method; type: functional; summary of the method: as §2
[11] = system: coagulase-negative staphylococci; assay: Antibacterial activity against Tmp-resistant coagulase-negative staphylococci by agar dilution method
[12] = system: coagulase-negative staphylococci; assay: Antibacterial activity against Tmp-susceptible coagulase-negative staphylococci by agar dilution method
[13] = system: coagulase-negative staphylococci; assay: Antibacterial activity against methicillin-resistant coagulase-negative staphylococci by agar dilution method
[14] = system: coagulase-negative staphylococci; assay: Antibacterial activity against methicillin-susceptible coagulase-negative staphylococci by agar dilution method
[15] = system: Staphylococcus epidermidis; assay: Antibacterial activity against methicillin-susceptible coagulase-negative Staphylococcus epidermidis 051 after 9 passages by agar dilution method; type: functional; summary of the method: as §1
[16] = system: Staphylococcus epidermidis; assay: Antibacterial activity against methicillin-susceptible coagulase-negative Staphylococcus epidermidis 057 after 9 passages by agar dilution method; type: functional; summary of the method: as §1
[17] = system: Staphylococcus epidermidis; assay: Antibacterial activity against methicillin-resistant coagulase-negative Staphylococcus epidermidis 197 after 12 passages by agar dilution method; type: functional; summary of the method: as §1
[18] = system: Staphylococcus epidermidis; assay: Antibacterial activity against methicillin-resistant, vancomycin-intermediate coagulase-negative Staphylococcus epidermidis 225 after 11 passages by agar dilution method; type: functional; summary of the method: as §1
[19] = system: Staphylococcus epidermidis; assay: Antibacterial activity against methicillin-resistant, Linezolid non-susceptible coagulase-negative Staphylococcus epidermidis 345 after 9 passages by agar dilution method; type: functional; summary of the method: as §1
[20] = system: Staphylococcus aureus; assay: Antibacterial activity against Tmp-susceptible coagulase-negative Staphylococcus aureus by agar dilution method; type: functional; summary of the method: as §3
[21] = system: Staphylococcus aureus; assay: Antibacterial activity against methicillin-susceptible Staphylococcus aureus ATCC 29213 by broth macrodilution method; type: functional; settings: ATCC29213
[22] = system: Staphylococcus aureus; assay: Antibacterial activity against methicillin-susceptible Staphylococcus aureus 505 by broth macrodilution method; type: functional
[23] = system: Staphylococcus aureus; assay: Antibacterial activity against methicillin-resistant Staphylococcus aureus ATCC 43300 by broth macrodilution method; type: functional; settings: ATCC43300
[24] = system: Staphylococcus aureus; assay: Antibacterial activity against methicillin-resistant Staphylococcus aureus 145 by broth macrodilution method; type: functional
[25] = system: Staphylococcus aureus; assay: Antibacterial activity against methicillin-resistant Staphylococcus aureus 507 by broth macrodilution method; type: functional
[26] = system: Staphylococcus epidermidis; assay: Antibacterial activity against methicillin-susceptible coagulase-negative Staphylococcus epidermidis 051 by broth macrodilution method; type: functional
[27] = system: Staphylococcus epidermidis; assay: Antibacterial activity against methicillin-susceptible coagulase-negative Staphylococcus epidermidis 057 by broth macrodilution method; type: functional
[28] = system: Staphylococcus epidermidis; assay: Antibacterial activity against methicillin-resistant coagulase-negative Staphylococcus epidermidis 074 by broth macrodilution method; type: functional
[29] = system: Staphylococcus epidermidis; assay: Antibacterial activity against methicillin-resistant coagulase-negative Staphylococcus epidermidis 197 by broth macrodilution method; type: functional
[30] = system: Staphylococcus epidermidis; assay: Antibacterial activity against methicillin-resistant coagulase-negative Staphylococcus epidermidis 345 by broth macrodilution method; type: functional
[31] = system: Staphylococcus aureus; assay: Antibacterial activity against methicillin-susceptible Staphylococcus aureus ATCC 29213 after 9 passages by agar dilution method; type: functional; settings: ATCC29213; summary of the method: as §1
[32] = system: Staphylococcus aureus; assay: Antibacterial activity against methicillin-susceptible, vancomycin-intermediate Staphylococcus aureus 505 by broth macrodilution method; type: functional
[33] = system: Staphylococcus aureus; assay: Antibacterial activity against methicillin-susceptible, vancomycin-intermediate Staphylococcus aureus 505 after 9 passages by agar dilution method; type: functional; summary of the method: as §1
[34] = system: Staphylococcus aureus; assay: Antibacterial activity against methicillin-resistant Staphylococcus aureus ATCC 43300 after 9 passages by agar dilution method; type: functional; settings: ATCC43300
Summary of the method: (§4)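 Serial passage under drug. Inoculum was ~1 × 10^6 CFU/ml from overnight MHA growth, in 1 ml MHB at 35°C for 24 h. Drug ranged from 4 log2 steps above to 3 log2 steps below the MIC. […] MIC change is given as log2 steps.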

[35] = system: Staphylococcus aureus; assay: Antibacterial activity against methicillin-resistant Staphylococcus aureus 145 after 10 passages by agar dilution method; type: functional
[36] = system: Staphylococcus epidermidis; assay: Antibacterial activity against methicillin-resistant, Linezolid non-susceptible coagulase-negative Staphylococcus epidermidis 345 by agar dilution method; type: functional
[37] = system: Staphylococcus aureus; assay: Antibacterial activity against methicillin-resistant and vancomycin-resistant Staphylococcus aureus VRS1 after 50 passages by agar dilution method; type: functional; summary of the method: as §1
[38] = system: Staphylococcus epidermidis; assay: Antibacterial activity against methicillin-susceptible coagulase-negative Staphylococcus epidermidis 051 after 50 passages by agar dilution method; type: functional
Summary of the method: (§5)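 Daily serial passage for up to 50 days at 35°C for 24 h in 1 ml MHB. Each transfer used 10 µl from the tube nearest the MIC (1–2 dilutions below) with the same turbidity as the drug-free control. MICs were measured by agar dilution, with changes given as log2 steps.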

[39] = system: Staphylococcus epidermidis; assay: Antibacterial activity against methicillin-susceptible coagulase-negative Staphylococcus epidermidis 057 after 50 passages by agar dilution method; type: functional; summary of the method: as §5
[40] = system: Staphylococcus epidermidis; assay: Antibacterial activity against methicillin-resistant coagulase-negative Staphylococcus epidermidis 197 after 50 passages by agar dilution method; type: functional; summary of the method: as §5
[41] = system: Staphylococcus epidermidis; assay: Antibacterial activity against methicillin-resistant, Linezolid non-susceptible coagulase-negative Staphylococcus epidermidis 345 after 50 passages by agar dilution method; type: functional; summary of the method: as §5
[42] = system: Staphylococcus aureus; assay: Antibacterial activity against methicillin-susceptible Staphylococcus aureus ATCC 29213 after 50 passages by agar dilution method; type: functional; settings: ATCC29213; summary of the method: as §1
[43] = system: Staphylococcus aureus; assay: Antibacterial activity against methicillin-resistant Staphylococcus aureus ATCC 43300 after 50 passages by agar dilution method; type: functional; settings: ATCC43300; summary of the method: as §4
[44] = system: Staphylococcus aureus; assay: Antibacterial activity against methicillin-resistant Staphylococcus aureus 145 after 50 passages by agar dilution method; type: functional; summary of the method: as §4

CN[C@H](CC(C)C)C(=O)N[C@H]1C(=O)N[C@@H](CC(N)=O)C(=O)N[C@H]2C(=O)N[C@H]3C(=O)N[C@H](C(=O)N[C@H](C(=O)O)c4cc(O)cc(O)c4-c4cc3ccc4O)[C@H](O)c3ccc(c(Cl)c3)Oc3cc2cc(c3O[C@@H]2O[C@H](CO)[C@@H](O)[C@H](O)[C@H]2O[C@H]2C[C@](C)(N)[C@H](O)[C@H](C)O2)Oc2ccc(cc2Cl)[C@H]1O [VANCOMYCIN]
8 µg/mL: MIC [7] | MIC [8] | MIC [10]
1 µg/mL: MIC50 [2] | MIC50 [3] | MIC50 [4] | MIC50 [5] | MIC50 [12]
> 256 µg/mL: MIC [6]
4 µg/mL: MIC90 [5]
16 µg/mL: MIC [1]
> 32 µg/mL: MIC [9]
2 µg/mL: MIC90 [2] | MIC90 [3] | MIC90 [4] | MIC50 [11] | MIC90 [11] | MIC90 [12] | MIC50 [13] | MIC90 [13] | MIC90 [14]

CO[C@H]1/C=C/O[C@@]2(C)Oc3c(C)c(O)c4c(O)c(c(/C=N/N5CCN(C)CC5)c(O)c4c3C2=O)NC(=O)/C(C)=C\C=C\[C@H](C)[C@H](O)[C@@H](C)[C@@H](O)[C@@H](C)[C@H](OC(C)=O)[C@@H]1C [RIFAMPIN]
≤ 0.004 µg/mL: MIC [20] | MIC [14]
0.004 µg/mL: MIC [23]
> 32 µg/mL: MIC [9]
4 µg/mL: MIC [25]
2 µg/mL: MIC90 [13]
0.03 µg/mL: MIC [22] | MIC [27] | MIC [28] | MIC [29] | MIC [7]
0.008 µg/mL: MIC50 [2] | MIC50 [5] | MIC [21] | MIC [24] | MIC [36] | MIC50 [11] | MIC50 [12] | MIC50 [13]
0.016 µg/mL: MIC90 [2] | MIC50 [3] | MIC90 [3] | MIC50 [4] | MIC90 [4] | MIC [26] | MIC [30] | MIC [32] | MIC [10] | MIC90 [12] | MIC90 [14]
> 128 µg/mL: MIC [15] | MIC [16] | MIC [17] | MIC [18] | MIC [19] | MIC [6] | MIC [31] | MIC [33] | MIC [34] | MIC [35]
> 16 µg/mL: MIC90 [5] | MIC90 [11]

CN(C)c1ccc(O)c2c1C[C@H]1C[C@H]3[C@H](N(C)C)C(O)=C(C(N)=O)C(=O)[C@@]3(O)C(O)=C1C2=O [MINOCYCLINE]
0.5 µg/mL: MIC [27] | MIC [9] | MIC [36] | MIC50 [11] | MIC90 [11] | MIC90 [14]
4 µg/mL: MIC [38] | MIC [24]
0.25 µg/mL: MIC90 [2] | MIC90 [4] | MIC50 [5] | MIC [28] | MIC [30] | MIC50 [13]
0.125 µg/mL: MIC50 [2] | MIC50 [3] | MIC50 [4] | MIC [21] | MIC [22] | MIC [23] | MIC [26] | MIC [29] | MIC [7] | MIC [32] | MIC [10] | MIC50 [12] | MIC [14]
2 µg/mL: MIC [37] | MIC [39] | MIC [40] | MIC90 [3] | MIC [25] | MIC [42]
0.06 µg/mL: MIC [20]
1 µg/mL: MIC [1] | MIC [41] | MIC [6] | MIC [8] | MIC [43] | MIC90 [12] | MIC90 [13]
8 µg/mL: MIC90 [5] | MIC [44]
